Measured values from ChEMBL document CHEMBL2062460, “Disubstituted thiourea derivatives and their activity on CNS: synthesis and biological evaluation” (Eur J Med Chem, 2012).
In brackets after ≈: the same amount, converted by molar mass. Activity calls are given as the source filed them. The calls are words filed in the database; no cut-off is given here.

What was measured:
Staphylococcus aureus [1] = test: Antibacterial activity against methicillin-resistant Staphylococcus aureus clinical isolate 357/09 after 18 hrs by twofold serial agar dilution technique; format: functional; details: clinical isolate 357/09, 18 h
How it was run: (§1)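 Clinical isolates came from patients in Warsaw Medical University Hospitals and were classed as methicillin-susceptible or -resistant. MIC was determined by twofold serial agar dilution on Mueller–Hinton II agar (CLSI), 3.125–400 µg/mL in agar, with compounds in methanol or DMSO. Inoculum was 10^4 CFU/mL and plates were read after 18 h at 35 °C.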

Escherichia coli [2] = test: Antibacterial activity against Escherichia coli ATCC 25922 at 400 ug/disc after 18 hrs by disc diffusion method; format: functional, organism-based
How it was run: (§2)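 Disc diffusion per CLSI on Mueller–Hinton II agar; 9 mm paper discs loaded from methanol or DMSO solutions to 400 µg per disc, dried; growth inhibition zone diameter read after 18 h at 35 °C.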

Staphylococcus aureus [3] = test: Antibacterial activity against methicillin-susceptible Staphylococcus aureus clinical isolate 261/08 after 18 hrs by twofold serial agar dilution technique; format: functional; details: clinical isolate 261/08, 18 h; how it was run: as §1
Micrococcus luteus = test: Antibacterial activity against Micrococcus luteus ATCC 10240 at 400 ug/disc after 18 hrs by disc diffusion method; format: functional; details: ATCC 10240, 18 h, read-out: DIZ; how it was run: as §2
[4] = system: Staphylococcus epidermidis; test: Antibacterial activity against Staphylococcus epidermidis ATCC 12228 at 400 ug/disc after 18 hrs by disc diffusion method; format: functional; details: for zone of inhibition at 400 µg/disc: ATCC 12228, 18 h, read-out: DIZ; how it was run: as §2
Staphylococcus aureus [5] = test: Antibacterial activity against Staphylococcus aureus ATCC 29213 at 400 ug/disc after 18 hrs by disc diffusion method; format: functional; details: ATCC 29213, 18 h, read-out: DIZ; how it was run: as §2
Staphylococcus aureus [6] = test: Antibacterial activity against methicillin-resistant Staphylococcus aureus clinical isolate 275/08 after 18 hrs by twofold serial agar dilution technique; format: functional; details: clinical isolate 275/08, 18 h; how it was run: as §1
Staphylococcus aureus [7] = test: Antibacterial activity against Staphylococcus aureus ATCC 29213 after 18 hrs by twofold serial agar dilution technique; format: functional; details: ATCC 29213, 18 h
How it was run: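 Twofold serial agar dilution on Mueller–Hinton II agar, following CLSI guidelines. Compounds were dissolved in methanol or DMSO and tested at final agar concentrations of 3.125–400 µg/mL. Final inoculum was 10^4 CFU/mL.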

Candida parapsilosis = test: Antifungal activity against Candida parapsilosis ATCC 22019 at 400 ug/disc after 18 hrs by disc diffusion method; format: functional, organism-based
How it was run: (§3)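 Yeasts tested by disc diffusion (CLSI) on RPMI agar with 2% glucose; 9 mm paper discs bearing 400 µg compound from methanol or DMSO solution; inhibition zone diameter read after 18 h at 35 °C.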

Staphylococcus aureus [8] = test: Antibacterial activity against methicillin-resistant Staphylococcus aureus clinical isolate 329/08 after 18 hrs by twofold serial agar dilution technique; format: functional; details: clinical isolate 329/08, 18 h; how it was run: as §1
Staphylococcus aureus [9] = test: Antibacterial activity against methicillin-susceptible Staphylococcus aureus clinical isolate 267/08 after 18 hrs by twofold serial agar dilution technique; format: functional; details: clinical isolate 267/08, 18 h; how it was run: as §1
Escherichia coli [10] = test: Antibacterial activity against Escherichia coli NCTC 8196 at 400 ug/disc after 18 hrs by disc diffusion method; format: functional, organism-based; how it was run: as §2
Staphylococcus aureus [11] = test: Antibacterial activity against methicillin-susceptible Staphylococcus aureus clinical isolate 268/08 after 18 hrs by twofold serial agar dilution technique; format: functional; details: clinical isolate 268/08, 18 h; how it was run: as §1
Candida albicans = test: Antifungal activity against Candida albicans ATCC 90028 at 400 ug/disc after 18 hrs by disc diffusion method; format: functional, organism-based; how it was run: as §3
Enterococcus hirae = test: Antibacterial activity against Enterococcus hirae ATCC 10541 at 400 ug/disc after 18 hrs by disc diffusion method; format: functional; details: for zone of inhibition at 400 µg/disc: ATCC 10541, 18 h, read-out: DIZ; how it was run: as §2
Escherichia coli [12] = test: Antibacterial activity against Escherichia coli ATCC 10538 at 400 ug/disc after 18 hrs by disc diffusion method; format: functional, organism-based; how it was run: as §2
Staphylococcus aureus [13] = test: Antibacterial activity against methicillin-susceptible Staphylococcus aureus clinical isolate 369/09 after 18 hrs by twofold serial agar dilution technique; format: functional; details: clinical isolate 369/09, 18 h; how it was run: as §1
Bacillus cereus = test: Antibacterial activity against Bacillus cereus ATCC 11778 after 18 hrs by twofold serial agar dilution technique; format: functional; details: ATCC 11778, 18 h
Staphylococcus aureus [14] = test: Antibacterial activity against methicillin-resistant Staphylococcus aureus clinical isolate 325/09 after 18 hrs by twofold serial agar dilution technique; format: functional; details: clinical isolate 325/09, 18 h; how it was run: as §1
Staphylococcus aureus [15] = test: Antibacterial activity against methicillin-susceptible Staphylococcus aureus clinical isolate 256/08 after 18 hrs by twofold serial agar dilution technique; format: functional; details: clinical isolate 256/08, 18 h; how it was run: as §1
[16] = system: Human immunodeficiency virus 1; test: Antiviral activity against HIV1 infected in human MT4 cells assessed as virus-induced cytopathogenicity after 4 days by MTT assay; format: functional, organism-based; details: Human immunodeficiency virus 1, MT4, 96 h
[17] = Cytotoxicity against human MT4 cells after 96 hrs by MTT assay; format: cell-based
[18] = system: Staphylococcus epidermidis; test: Antibacterial activity against methicillin-resistant Staphylococcus epidermidis clinical isolate 318/08 after 18 hrs by twofold serial agar dilution technique; format: functional; details: clinical isolate 318/08, 18 h; how it was run: as §1
[19] = system: Staphylococcus epidermidis; test: Antibacterial activity against methicillin-resistant Staphylococcus epidermidis clinical isolate 343/09 after 18 hrs by twofold serial agar dilution technique; format: functional; details: clinical isolate 343/09, 18 h; how it was run: as §1
[20] = system: Staphylococcus epidermidis; test: Antibacterial activity against methicillin-resistant Staphylococcus epidermidis clinical isolate 315/08 after 18 hrs by twofold serial agar dilution technique; format: functional; details: clinical isolate 315/08, 18 h; how it was run: as §1
[21] = system: Staphylococcus epidermidis; test: Antibacterial activity against methicillin-resistant Staphylococcus epidermidis clinical isolate 317/08 after 18 hrs by twofold serial agar dilution technique; format: functional; details: clinical isolate 317/08, 18 h; how it was run: as §1

SMILES | MIC (Staphylococcus aureus [1]) [µg/mL] | diameter of the inhibition zone (DIZ) (Escherichia coli [2]) | MIC (Staphylococcus aureus [3]) [µg/mL] | zone of inhibition at 400 µg/disc (Micrococcus luteus) [mm] | zone of inhibition at 400 µg/disc [4] [mm] | zone of inhibition at 400 µg/disc (Staphylococcus aureus [5]) [mm] | MIC (Staphylococcus aureus [6]) [µg/mL] | MIC (Staphylococcus aureus [7]) [µg/mL] | diameter of the inhibition zone (DIZ) (Candida parapsilosis) | MIC (Staphylococcus aureus [8]) [µg/mL] | MIC (Staphylococcus aureus [9]) [µg/mL] | diameter of the inhibition zone (DIZ) (Escherichia coli [10]) | MIC (Staphylococcus aureus [11]) [µg/mL] | diameter of the inhibition zone (DIZ) (Candida albicans) | zone of inhibition at 400 µg/disc (Enterococcus hirae) [mm] | diameter of the inhibition zone (DIZ) (Escherichia coli [12]) | MIC (Staphylococcus aureus [13]) [µg/mL] | MIC (Bacillus cereus) [µg/mL] | MIC (Staphylococcus aureus [14]) [µg/mL] | MIC (Staphylococcus aureus [15]) [µg/mL] | also measured
Fc1cccc(NC(=S)Nc2nc[nH]n2)c1 | 25 (≈ 105 µM) | inactive | 25 (≈ 105 µM) | 40 | 22 | 18 | 25 (≈ 105 µM) | 50 (≈ 211 µM) | inactive | 12.5 (≈ 52.7 µM) | 25 (≈ 105 µM) | inactive | 25 (≈ 105 µM) | inactive | 16 | inactive | 12.5 (≈ 52.7 µM) | 50 (≈ 211 µM) | 12.5 (≈ 52.7 µM) | 25 (≈ 105 µM) | 
S=C(Nc1ccc(Cl)cc1)Nc1nc[nH]n1 | 50 (≈ 197 µM) | inactive | 25 (≈ 98.5 µM) | 30 | 20 | 17 | 25 (≈ 98.5 µM) | 25 (≈ 98.5 µM) | inactive | 25 (≈ 98.5 µM) | 25 (≈ 98.5 µM) | inactive | 25 (≈ 98.5 µM) | inactive | 23 | inactive | 25 (≈ 98.5 µM) | 12.5 (≈ 49.3 µM) | 25 (≈ 98.5 µM) | 25 (≈ 98.5 µM) | EC50 [16]: > 47 µM; CC50 at 96 h [17]: 47 µM; MIC [18]: 25 µg/mL (≈ 98.5 µM); MIC [19]: 25 µg/mL (≈ 98.5 µM); MIC [20]: 25 µg/mL (≈ 98.5 µM); MIC [21]: 25 µg/mL (≈ 98.5 µM)
Fc1ccccc1NC(=S)Nc1nc[nH]n1 | > 400 | inactive | > 400 | 38 | 11 | 12 | > 400 | 200 (≈ 843 µM) | inactive | > 400 | > 400 | inactive | > 400 | inactive |  | inactive | > 400 | 100 (≈ 421 µM) | > 400 | > 400 | diameter of the inhibition zone (DIZ) (Enterococcus hirae): inactive
S=C(Nc1ccc(I)cc1)Nc1nc[nH]n1 | 50 (≈ 145 µM) | inactive | 25 (≈ 72.4 µM) | 16 |  | 13 | 50 (≈ 145 µM) | 25 (≈ 72.4 µM) | inactive | 25 (≈ 72.4 µM) | 25 (≈ 72.4 µM) | inactive | 25 (≈ 72.4 µM) | inactive | 13 | inactive | 50 (≈ 145 µM) | 12.5 (≈ 36.2 µM) | 25 (≈ 72.4 µM) | 25 (≈ 72.4 µM) | EC50 [16]: > 46 µM; diameter of the inhibition zone (DIZ) [4]: inactive; CC50 at 96 h [17]: 46 µM; MIC [18]: 12.5 µg/mL (≈ 36.2 µM); MIC [19]: 50 µg/mL (≈ 145 µM); MIC [20]: 50 µg/mL (≈ 145 µM); MIC [21]: 50 µg/mL (≈ 145 µM)
